The source made the active and inactive calls. The calls are words filed in the database; no cut-off is given here.
Assays:
Format in all cases: functional
Tobacco mosaic virus [1] = assay: Antiviral activity against Tobacco mosaic virus (TMV) infected tobacco leaves exposed to 2000 ug/mL for 20 min assessed as inhibition of viral growth measured 72 hr post compound treatment compound by half-leaf juice rubbing method
How it was run: (§1)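 Half-leaf method on tobacco. A fresh leaf from a plant at the 5-6 leaf age was rub-inoculated with TMV (5.88×10-2 μg/mL) and cut along the main vein. One half was immersed in compound solution and the other in double-distilled water, each for 20 min. Halves were kept at 25 °C and 100% humidity for 72 h, then lesions were counted. Three replicates were run. Inhibition = (CK−A)/CK×100 from mean lesion numbers.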

Tobacco mosaic virus [2] = assay: Antiviral activity against Tobacco mosaic virus (TMV) infected tobacco leaves exposed to 100 ug/mL for 20 min assessed as inhibition of viral growth measured 72 hr post compound treatment compound by half-leaf juice rubbing method; how it was run: as §1
Tobacco mosaic virus [3] = assay: Induction of systemic acquired resistance against Tobacco mosaic virus (TMV) in tobacco plants exposed to 1000 ug/mL compound through irrigation based soil treatment followed by 7 days culture under green house conditions assessed as inhibition of viral growth in leaves infected with Tobacco mosaic virus (TMV) measured 72 hr post viral infection by half-leaf juice rubbing method; design: scale not given: the % may be the effect or the level left
How it was run: (§2)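 Tobacco plants received compound by leaf spray or by soil irrigation, with double-distilled water as CK. Newly grown leaves were then rub-inoculated with TMV (5.88×10-2 μg/mL), and plants were kept at 25 °C for 72 h. Lesions on inoculated leaves were counted. Inhibition = (CK−A)/CK×100 from mean lesion numbers versus control.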

Tobacco mosaic virus [4] = assay: In vivo antiviral activity against Tobacco mosaic virus (TMV) infected tobacco leaves exposed to 50 ug/mL for 20 min assessed as inhibition of viral growth measured 72 hr post compound treatment compound by half-leaf juice rubbing method; how it was run: as §1
Tobacco mosaic virus [5] = assay: In vivo antiviral activity against Tobacco mosaic virus (TMV) infected tobacco leaves exposed to 100 ug/mL for 20 min assessed as inhibition of viral growth measured 72 hr post compound treatment compound by half-leaf juice rubbing method; how it was run: as §1
Tobacco mosaic virus [6] = assay: Antiviral activity against Tobacco mosaic virus (TMV) infected tobacco leaves exposed to 1000 ug/mL for 20 min assessed as inhibition of viral growth measured 72 hr post compound treatment compound by half-leaf juice rubbing method; how it was run: as §1
Tobacco mosaic virus [7] = assay: Induction of systemic acquired resistance against Tobacco mosaic virus (TMV) in tobacco plants exposed to 500 ug/mL compound through irrigation based soil treatment followed by 7 days culture under green house conditions assessed as inhibition of viral growth in leaves infected with Tobacco mosaic virus (TMV) measured 72 hr post viral infection by half-leaf juice rubbing method; design: scale not given: the % may be the effect or the level left; how it was run: as §2
Tobacco mosaic virus [8] = assay: Induction of systemic acquired resistance against Tobacco mosaic virus (TMV) in tobacco plants exposed to 100 ug/mL compound through leaf spray followed by 7 days culture under green house conditions assessed as inhibition of viral growth in leaves infected with Tobacco mosaic virus (TMV) measured 72 hr post viral infection by half-leaf juice rubbing method; design: scale not given: the % may be the effect or the level left; how it was run: as §2
Tobacco mosaic virus [9] = assay: Antiviral activity against Tobacco mosaic virus (TMV) infected tobacco leaves exposed to 50 ug/mL for 20 min assessed as inhibition of viral growth measured 72 hr post compound treatment compound by half-leaf juice rubbing method; how it was run: as §1
Tobacco mosaic virus [10] = assay: Induction of systemic acquired resistance against Tobacco mosaic virus (TMV) in tobacco plants exposed to 2000 ug/mL compound through irrigation based soil treatment followed by 7 days culture under green house conditions assessed as inhibition of viral growth in leaves infected with Tobacco mosaic virus (TMV) measured 72 hr post viral infection by half-leaf juice rubbing method; design: scale not given: the % may be the effect or the level left; how it was run: as §2
Tobacco mosaic virus [11] = assay: Induction of systemic acquired resistance against Tobacco mosaic virus (TMV) in tobacco plants exposed to 50 ug/mL compound through leaf spray followed by 7 days culture under green house conditions assessed as inhibition of viral growth in leaves infected with Tobacco mosaic virus (TMV) measured 72 hr post viral infection by half-leaf juice rubbing method; design: scale not given: the % may be the effect or the level left; how it was run: as §2
Tobacco mosaic virus [12] = assay: Induction of systemic acquired resistance against Tobacco mosaic virus (TMV) in tobacco plants exposed to 500 ug/mL compound through leaf spray followed by 7 days culture under green house conditions assessed as inhibition of viral growth in leaves infected with Tobacco mosaic virus (TMV) measured 72 hr post viral infection by half-leaf juice rubbing method; design: scale not given: the % may be the effect or the level left; how it was run: as §2
Tobacco mosaic virus [13] = assay: Induction of systemic acquired resistance against Tobacco mosaic virus (TMV) in tobacco plants exposed to 50 ug/mL compound through irrigation based soil treatment followed by 7 days culture under green house conditions assessed as inhibition of viral growth in leaves infected with Tobacco mosaic virus (TMV) measured 72 hr post viral infection by half-leaf juice rubbing method; design: scale not given: the % may be the effect or the level left; how it was run: as §2
Tobacco mosaic virus [14] = assay: In vivo antiviral activity against Tobacco mosaic virus (TMV) infected tobacco leaves exposed to 1000 ug/mL for 20 min assessed as inhibition of viral growth measured 72 hr post compound treatment compound by half-leaf juice rubbing method; how it was run: as §1
Tobacco mosaic virus [15] = assay: Induction of systemic acquired resistance against Tobacco mosaic virus (TMV) in tobacco plants exposed to 100 ug/mL compound through irrigation based soil treatment followed by 7 days culture under green house conditions assessed as inhibition of viral growth in leaves infected with Tobacco mosaic virus (TMV) measured 72 hr post viral infection by half-leaf juice rubbing method; design: scale not given: the % may be the effect or the level left; how it was run: as §2
Tobacco mosaic virus [16] = assay: Antiviral activity against Tobacco mosaic virus (TMV) infected tobacco leaves exposed to 500 ug/mL for 20 min assessed as inhibition of viral growth measured 72 hr post compound treatment compound by half-leaf juice rubbing method; how it was run: as §1
Tobacco mosaic virus [17] = assay: Induction of systemic acquired resistance against Tobacco mosaic virus (TMV) in tobacco plants exposed to 2000 ug/mL compound through leaf spray followed by 7 days culture under green house conditions assessed as inhibition of viral growth in leaves infected with Tobacco mosaic virus (TMV) measured 72 hr post viral infection by half-leaf juice rubbing method; design: scale not given: the % may be the effect or the level left; how it was run: as §2
Tobacco mosaic virus [18] = assay: In vivo antiviral activity against Tobacco mosaic virus (TMV) infected tobacco leaves exposed to 500 ug/mL for 20 min assessed as inhibition of viral growth measured 72 hr post compound treatment compound by half-leaf juice rubbing method; how it was run: as §1
Tobacco mosaic virus [19] = assay: In vivo antiviral activity against Tobacco mosaic virus (TMV) infected tobacco leaves exposed to 2000 ug/mL for 20 min assessed as inhibition of viral growth measured 72 hr post compound treatment compound by half-leaf juice rubbing method; how it was run: as §1
Tobacco mosaic virus [20] = assay: Induction of systemic acquired resistance against Tobacco mosaic virus (TMV) in tobacco plants exposed to 1000 ug/mL compound through leaf spray followed by 7 days culture under green house conditions assessed as inhibition of viral growth in leaves infected with Tobacco mosaic virus (TMV) measured 72 hr post viral infection by half-leaf juice rubbing method; design: scale not given: the % may be the effect or the level left; how it was run: as §2
Puccinia triticina [21] = assay: Antifungal activity against Puccinia triticina inoculated on 100 ug/mL compound pre-treated wheat plants with 3 to 5 leaves assessed as growth inhibition
Ceratobasidium cereale = assay: Antifungal activity against Ceratobasidium cereale assessed as growth inhibition at 50 ug/mL measured after 2 days post dose
Alternaria mali = assay: Antifungal activity against Alternaria mali assessed as growth inhibition at 50 ug/mL measured after 2 days post dose; settings: 48 h, read-out: GI
Phytophthora infestans = assay: Antifungal activity against Phytophthora infestans assessed as growth inhibition at 50 ug/mL measured after 2 days post dose
How it was run: (§3)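 Compound stock at 500 μg/mL in DMF, diluted with sterile water in the dish and mixed into potato dextrose agar before setting. A 4 mm diameter fungal plug is placed on the plate and cultured at 24-26 °C. Colony diameter is measured after 2 days.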

Colletotrichum lagenaria = assay: Antifungal activity against Colletotrichum lagenaria assessed as growth inhibition at 50 ug/mL measured after 2 days post dose; settings: 48 h, read-out: GI
Rhizoctonia solani = assay: Antifungal activity against Rhizoctonia solani assessed as growth inhibition at 50 ug/mL measured after 2 days post dose
Phomopsis asparagi = assay: Antifungal activity against Phomopsis asparagi assessed as growth inhibition at 50 ug/mL measured after 2 days post dose; settings: 48 h, read-out: GI
Cytospora mali = assay: Antifungal activity against Valsa mali assessed as growth inhibition at 50 ug/mL measured after 2 days post dose; settings: 48 h, read-out: GI
Alternaria kikuchiana = assay: Antifungal activity against Alternaria kikuchiana assessed as growth inhibition at 50 ug/mL measured after 2 days post dose; settings: 48 h, read-out: GI
Sclerotinia sclerotiorum = assay: Antifungal activity against Sclerotinia sclerotiorum assessed as growth inhibition at 50 ug/mL measured after 2 days post dose; settings: 48 h, read-out: GI
Fusarium fujikuroi = assay: Antifungal activity against Fusarium fujikuroi assessed as growth inhibition at 50 ug/mL measured after 2 days post dose; settings: 48 h, read-out: GI
[22] = system: Botryosphaeria berengeriana; assay: Antifungal activity against Botryosphaeria berengeriana assessed as growth inhibition at 50 ug/mL measured after 2 days post dose
Ustilaginoidea virens = assay: Antifungal activity against Villosiclava virens assessed as growth inhibition at 50 ug/mL measured after 2 days post dose; settings: 48 h, read-out: GI
Alternaria solani = assay: Antifungal activity against Alternaria solani assessed as growth inhibition at 50 ug/mL measured after 2 days post dose; settings: 48 h, read-out: GI
Botrytis cinerea = assay: Antifungal activity against Botryotinia fuckeliana assessed as growth inhibition at 50 ug/mL measured after 2 days post dose; settings: 48 h, read-out: GI
Mycosphaerella arachidis = assay: Antifungal activity against Mycosphaerella arachidis assessed as growth inhibition at 50 ug/mL measured after 2 days post dose; settings: 48 h, read-out: GI
Puccinia triticina [23] = assay: Antifungal activity against Puccinia triticina inoculated on 500 ug/mL compound pre-treated wheat plants with 3 to 5 leaves assessed as growth inhibition
How it was run: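 Healthy wheat plants at the 3-5 leaf stage were sprayed with compound (500 μg/mL) and then inoculated with spores. Inhibition percentage was calculated against the corresponding spore stack.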

Fusarium graminearum = assay: Antifungal activity against Fusarium graminearum assessed as growth inhibition at 50 ug/mL measured after 2 days post dose; settings: 48 h, read-out: GI; how it was run: as §3
Fusarium oxysporum = assay: Antifungal activity against Fusarium oxysporum assessed as growth inhibition at 50 ug/mL measured after 2 days post dose; settings: 48 h, read-out: GI
[24] = system: Fusarium oxysporum f. sp. vasinfectum; assay: Antifungal activity against Fusarium oxysporum f. sp. vasinfectum assessed as growth inhibition at 50 ug/mL measured after 2 days post dose; settings: 48 h, read-out: GI
[25] = system: Colletotrichum gloeosporioides; assay: Antifungal activity against Glomerella cingulata assessed as growth inhibition at 50 ug/mL measured after 2 days post dose; settings: 48 h, read-out: GI

SMILES | growth inhibition (GI) (Tobacco mosaic virus [1]) | growth inhibition (GI) (Tobacco mosaic virus [2]) | Activity (Tobacco mosaic virus [3]) | growth inhibition (GI) (Tobacco mosaic virus [4]) | growth inhibition (GI) (Tobacco mosaic virus [5]) | growth inhibition (GI) (Tobacco mosaic virus [6]) | Activity (Tobacco mosaic virus [7]) | Activity (Tobacco mosaic virus [8]) | growth inhibition (GI) (Tobacco mosaic virus [9]) | Activity (Tobacco mosaic virus [10]) | Activity (Tobacco mosaic virus [11]) | Activity (Tobacco mosaic virus [12]) | Activity (Tobacco mosaic virus [13]) | growth inhibition (GI) (Tobacco mosaic virus [14]) | Activity (Tobacco mosaic virus [15]) | growth inhibition (GI) (Tobacco mosaic virus [16]) | Activity (Tobacco mosaic virus [17]) | growth inhibition (GI) (Tobacco mosaic virus [18]) | Activity (Tobacco mosaic virus [20]) | further results
CC(N)CC(=O)O (stereo not drawn) | 5% | 4% | 80% | 0% | 9% | 0% | 72% | 30% | 0% | 80% | 0% | 50% | 46% | 10% | 54% | 7% | 65% | 5% | 55% | growth inhibition (GI) (Tobacco mosaic virus [19]): 8%
O=C1NCNC(=O)N1 | – | – | – | – | – | – | 8% | – | – | – | – | 5% | – | – | – | 49% | – | 42% | – | –
N#Cc1c(Cl)c(Cl)c(Cl)c(C#N)c1Cl [CHLOROTHALONIL] | – | – | – | – | – | – | – | – | – | – | – | – | – | – | – | – | – | – | – | growth inhibition (GI) (Puccinia triticina [21]): 100%
Cc1ccc(NC(=O)c2snnc2C)cc1Cl [TIADINIL] | – | – | – | – | – | – | – | – | – | – | 63% | 40% | – | – | – | 0% | – | 0% | – | growth inhibition (GI) (Ceratobasidium cereale): inactive; inhibition of growth at 50 µg/mL (Alternaria mali): 32.1%; growth inhibition (GI) (Phytophthora infestans): inactive; inhibition of growth at 50 µg/mL (Colletotrichum lagenaria): 22.8%; growth inhibition (GI) (Rhizoctonia solani): inactive; inhibition of growth at 50 µg/mL (Phomopsis asparagi): 60%; inhibition of growth at 50 µg/mL (Cytospora mali): 3.6%; inhibition of growth at 50 µg/mL (Alternaria kikuchiana): 0%; inhibition of growth at 50 µg/mL (Sclerotinia sclerotiorum): 34.4%; inhibition of growth at 50 µg/mL (Fusarium fujikuroi): 0%; growth inhibition (GI) [22]: inactive; inhibition of growth at 50 µg/mL (Ustilaginoidea virens): 12%; inhibition of growth at 50 µg/mL (Alternaria solani): 0%; inhibition of growth at 50 µg/mL (Botrytis cinerea): 23.9%; inhibition of growth at 50 µg/mL (Mycosphaerella arachidis): 13.6%; growth inhibition (GI) (Puccinia triticina [23]): 40%; inhibition of growth at 50 µg/mL (Fusarium graminearum): 25%; inhibition of growth at 50 µg/mL (Fusarium oxysporum): 12.5%; inhibition of growth at 50 µg/mL [24]: 5.3%; inhibition of growth at 50 µg/mL [25]: 51.6%
O=C(O)c1cccc2nnsc12 [1,2,3-benzothia-diazole-7-carboxylic acid] | 8% | 5% | 8% | 0% | 8% | 6% | 5% | 0% | 7% | 2% | 3% | 5% | 10% | 18% | 0% | 3% | 12% | 5% | 8% | –

Reference: ChEMBL document CHEMBL3046238, “Synthesis and biological activity evaluation of 1,2,3-thiadiazole derivatives as potential elicitors with highly systemic acquired resistance” (2009)
